Source: ChEMBL document CHEMBL1777700, “Inhibition of multi-drug resistant HIV-1 reverse transcriptase by nucleoside β-triphosphates” (Bioorg Med Chem Lett, 2011)
Activity calls are given as the source filed them. The rule behind the calls is not given here.

Tests used:
[1] = molecular target: Human immunodeficiency virus type 1 reverse transcriptase (Human immunodeficiency virus 1) (UniProt Q72547); test: Inhibition of wild type HIV1 recombinant reverse transcriptase p66/p51 heterodimer […] after 10 mins by gel-based radiolabeled primer extension assay
[2] = system: Human immunodeficiency virus type 1 reverse transcriptase (Human immunodeficiency virus 1), Q72547 [M184V,K65R,Y115F]; test: Inhibition of NRTI-resistant HIV1 recombinant reverse transcriptase p66/p51 M184V/K65R/Y115F mutant at 100 uM after 10 mins by gel-based radiolabeled primer extension assay
Procedure, shortened: (§1)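 Purified p66/p51 HIV-1 RT (10 nM) was added to start reactions containing 50 nM of a 40 nt DNA template annealed to a 5′ end-labeled 22 nt DNA primer. The mix held 200 μM dNTPs, 10 mM Tris-HCl pH 8.0, 80 mM NaCl and 6 mM MgCl2. Reactions ran 10 min at 37 °C and were stopped with formamide gel-loading buffer. Inhibitor was tested at 10 nM–1 mM in tenfold steps, with a no-inhibitor lane.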

[3] = molecular target: Human immunodeficiency virus type 1 reverse transcriptase (Human immunodeficiency virus 1) (UniProt Q72547); test: Inhibition of wild type HIV1 recombinant reverse transcriptase p66/p51 heterodimer at 10 to 100 uM after 10 mins by gel-based radiolabeled primer extension assay; procedure, shortened: as §1
[4] = molecular target: Human immunodeficiency virus type 1 reverse transcriptase (Human immunodeficiency virus 1) (UniProt Q72547); test: Inhibition of NNRTI-resistant HIV1 recombinant reverse transcriptase p66/p51 heterodimer up to 1 mM after 10 mins by gel-based radiolabeled primer extension assay; procedure, shortened: as §1
[5] = molecular target: Human immunodeficiency virus type 1 reverse transcriptase (Human immunodeficiency virus 1) (UniProt Q72547); test: Inhibition of NNRTI-resistant HIV1 recombinant reverse transcriptase p66/p51 heterodimer at 100 uM after 10 mins by gel-based radiolabeled primer extension assay; procedure, shortened: as §1
[6] = molecular target: Human immunodeficiency virus type 1 reverse transcriptase (Human immunodeficiency virus 1) (UniProt Q72547); test: Inhibition of NNRTI-resistant HIV1 recombinant reverse transcriptase p66/p51 heterodimer at 10 nM to 10 uM after 10 mins by gel-based radiolabeled primer extension assay
[7] = molecular target: Human immunodeficiency virus type 1 reverse transcriptase (Human immunodeficiency virus 1) (UniProt Q72547); test: Inhibition of wild type HIV1 recombinant reverse transcriptase p66/p51 heterodimer at 10 nM after 10 mins by gel-based radiolabeled primer extension assay; procedure, shortened: as §1
[8] = system: Human immunodeficiency virus type 1 reverse transcriptase (Human immunodeficiency virus 1), Q72547 [M184V,K65R,Y115F]; test: Inhibition of NRTI-resistant HIV1 recombinant reverse transcriptase p66/p51 M184V/K65R/Y115F mutant at 10 uM after 10 mins by gel-based radiolabeled primer extension assay; procedure, shortened: as §1
[9] = system: Human immunodeficiency virus type 1 reverse transcriptase (Human immunodeficiency virus 1), Q72547 [M184V,K65R,Y115F]; test: Inhibition of NRTI-resistant HIV1 recombinant reverse transcriptase p66/p51 M184V/K65R/Y115F mutant at 10 nM after 10 mins by gel-based radiolabeled primer extension assay; procedure, shortened: as §1

With Cc1cn([C@H]2C=C[C@@H](COP(=O)(OP(=O)(O)O)OP(=O)(O)O)O2)c(=O)[nH]c1=O the inhibition [1] was “Active”, the inhibition [2] was “Active” and the inhibition [3] was “Active”. The inhibition [4] was “Active”.

With Nc1ncnc2c1ncn2[C@@H]1O[C@H](COP(=O)(OP(=O)(O)O)OP(=O)(O)O)[C@@H](O)[C@H]1O the inhibition [5] was “Active”, the inhibition [6] was “inactive” and the inhibition [7] was “Active”. The inhibition [8] was “Active” and the inhibition [9] was “Active”.

Cc1cn([C@H]2C[C@H](F)[C@@H](COP(=O)(OP(=O)(O)O)OP(=O)(O)O)O2)c(=O)[nH]c1=O was tested, and the inhibition [1] was “Active”, the inhibition [2] was “Active” and the inhibition [3] was “Active”. The inhibition [4] was “Active”.

In the case of Cc1cn([C@H]2C[C@H](N=[N+]=[N-])[C@@H](COP(=O)(OP(=O)(O)O)OP(=O)(O)O)O2)c(=O)[nH]c1=O, the inhibition [5] was “Active”, the inhibition [6] was “inactive” and the inhibition [7] was “Active”. For the same compound, the inhibition [8] was “Active” and the inhibition [9] was “Active”.
